Drawing on ChEMBL document CHEMBL1124329, “Synthesis of novel bifunctional chelators and their use in preparing monoclonal antibody conjugates for tumor targeting” (J Med Chem, 1989), this text covers Biodistribution for 5 compounds.

“And” between values parts separate entries of the source, which are not always exact repeats. Identical values can stand only once.

What all share (conditions): in vivo, iv
Data set [1] deals with Mus musculus. In words: Biodistribution of labeled B72.3-chelator conjugate(DTPA isothiocynates) in nude mice bearing LS174T tumors, in kidney, administered intravenously expressed as % of injected dose of indium-111 per gram of tissue. Type of data set: ADME, organism-based. Summed up: (§1)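 Female athymic nu/nu mice (BALB/c background) were given 5×10^6 A375 melanoma cells (antigen-negative) s.c. in the left flank, then 14 days later 1.25×10^6 LS174T colorectal cells (antigen-positive) in the right flank. After a further 7–14 days, with tumors at 100–500 mg, mice were randomized and given 2.0 μg indium-111-labeled B72.3 conjugate in saline i.v. by tail vein. At 48 h, tissues were weighed and gamma-counted, and activity was expressed as % of counted injectate per gram.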

In data set [2] the test system is Mus musculus. In words: Biodistribution of labeled B72.3-chelator conjugate(DTPA isothiocynates) in Nude mice bearing LS174T tumor (Ag+), administered intravenously expressed as % of injected dose of indium-111 per gram of tissue. It counts as ADME, organism-based. Summed up: as §1
Data set [3] relates to Mus musculus. The data set is described as follows: Biodistribution of labeled B72.3-chelator conjugate (DTPA isothiocynates) in Nude mice bearing LS174T tumors, in blood, administered intravenously expressed as % of injected dose of indium-111 per gram of tissue. It counts as ADME, organism-based. Summed up:
as §1

In data set [4] the test system is Mus musculus. In words: Biodistribution of labeled B72.3-chelator conjugate(DTPA isothiocynates) in Nude mice bearing LS174T tumors, in liver, administered intravenously expressed as % of injected dose of indium-111 per gram of tissue. It counts as ADME, organism-based. Summed up:
as §1

Data set [5] relates to Mus musculus. In words: Biodistribution of labeled B72.3-chelator conjugate(DTPA isothiocynates) in Nude mice bearing LS174T tumors, in spleen, administered intravenously expressed as % of injected dose of indium-111 per gram of tissue. It counts as ADME, organism-based. Summed up:
as §1

Data set [6] relates to Mus musculus. In words: Biodistribution of labeled B72.3-chelator conjugate(DTPA isothiocynates) in Nude mice bearing LS174T tumors, in lungs, administered intravenously expressed as % of injected dose of indium-111 per gram of tissue. It counts as ADME, organism-based, Lung. Summed up: as §1
In data set [7] the test system is Mus musculus. In words: Biodistribution of labeled B72.3-chelator conjugate (DTPA amide) in Nude mice bearing LS174T tumor (Ag+), administered intravenously expressed as % of injected dose of indium-111 per gram of tissue. It counts as ADME, organism-based.
The subject of data set [8] is Mus musculus. The data set is described as follows: Biodistribution of labeled B72.3-chelator conjugate(DTPA amide) in Nude mice bearing LS174T tumors, in blood, administered intravenously expressed as % of injected dose of indium-111 per gram of tissue. Type of data set: ADME, organism-based.
The test system of data set [9] is Mus musculus. In words: Biodistribution of labeled B72.3-chelator conjugate(DTPA amide) in Nude mice bearing LS174T tumor (Ag-), administered intravenously expressed as % of injected dose of indium-111 per gram of tissue. Type of data set: ADME, organism-based.
Data set [10] deals with Mus musculus. The data set is described as follows: Biodistribution of labeled B72.3-chelator conjugate(DTPA amide)s in Nude mice bearing LS174T tumors, in lungs, administered intravenously expressed as % of injected dose of indium-111 per gram of tissue. Type of data set: ADME, organism-based, Lung.
For data set [11], the system named is Mus musculus. The data set is described as follows: Biodistribution of labeled B72.3-chelator conjugate(DTPA amide) in Nude mice bearing LS174T tumors, in spleen, administered intravenously expressed as % of injected dose of indium-111 per gram of tissue. It counts as ADME, organism-based.
Data set [12] has as its system Mus musculus. In words: Biodistribution of labeled B72.3-chelator conjugate(DTPA amide) in nude mice bearing LS174T tumors, in kidney, administered intravenously expressed as % of injected dose of indium-111 per gram of tissue. Type of data set: ADME, organism-based.
For data set [13], the system named is Mus musculus. In words: Biodistribution of labeled B72.3-chelator conjugate in Nude mice bearing LS174T tumors, in liver, administered intravenously expressed as % of injected dose of indium-111 per gram of tissue.
Data set [14] has as its system Mus musculus. The data set is described as follows: Biodistribution of labeled B72.3-chelator conjugate(EDTA isothiocynates) in Nude mice bearing LS174T tumors, in liver, administered intravenously expressed as % of injected dose of indium-111 per gram of tissue. It counts as ADME, organism-based. Summed up:
as §1

The subject of data set [15] is Mus musculus. In words: Biodistribution of labeled B72.3-chelator conjugate(EDTA isothiocynates) in Nude mice bearing LS174T tumors, in lungs, administered intravenously expressed as % of injected dose of indium-111 per gram of tissue. It counts as ADME, organism-based, Lung. Summed up:
as §1

Data set [16] concerns Mus musculus. In words: Biodistribution of labeled B72.3-chelator conjugate (EDTA isothiocynates) in Nude mice bearing LS174T tumors, in blood, administered intravenously expressed as % of injected dose of indium-111 per gram of tissue. It counts as ADME, organism-based. Summed up: as §1
For data set [17], the system named is Mus musculus. The data set is described as follows: Biodistribution of labeled B72.3-chelator conjugate(EDTA isothiocynates) in nude mice bearing LS174T tumors, in kidney, administered intravenously expressed as % of injected dose of indium-111 per gram of tissue. Type of data set: ADME, organism-based. Summed up:
as §1

Data set [18] deals with Mus musculus. The data set is described as follows: Biodistribution of labeled B72.3-chelator conjugate(EDTA isothiocynates) in Nude mice bearing LS174T tumors, in spleen, administered intravenously expressed as % of injected dose of indium-111 per gram of tissue. Type of data set: ADME, organism-based. Summed up:
as §1

For data set [19], the system named is Mus musculus. The data set is described as follows: Biodistribution of labeled B72.3-chelator conjugatec in Nude mice bearing LS174T tumor (Ag+), administered intravenously expressed as % of injected dose of indium-111 per gram of tissue. Type of data set: ADME, organism-based.
Data set [20] relates to Mus musculus. In words: Biodistribution of labeled B72.3-chelator conjugate (DTPA amide) in Nude mice bearing LS174T tumors, in blood, administered intravenously expressed as % of injected dose of indium-111 per gram of tissue. It counts as ADME, organism-based.
The subject of data set [21] is Mus musculus. In words: Biodistribution of labeled B72.3-chelator conjugate(DTPA amide) in Nude mice bearing LS174T tumor (Ag+), administered intravenously expressed as % of injected dose of indium-111 per gram of tissue. Type of data set: ADME, organism-based.

Turning to `Nc1ccc(CC(CN(CCN(CC(=O)O)CC(=O)O)CC(=O)O)N(CC(=O)O)CC(=O)O)cc1` (stereo not given), the Biodistribution in the data set on Mus musculus [1] was determined as 8.99%; with Mus musculus [2], 25.94%; in the data set with Mus musculus [3] it was 18.37%; in the data set on Mus musculus [4], 9.09%; in the data set with Mus musculus [5], 5.03%; in the data set with Mus musculus [6] it was 9.94%.

As to `O=C(O)CN(CCN(CC(=O)O)CC(=O)O)CCN(CC(=O)O)C(Cc1ccc(N=C=S)cc1)C(=O)O` (stereo not given), the Biodistribution with Mus musculus [7] amounted to 19.5%; in the data set on Mus musculus [8], 8.9%; in the data set on Mus musculus [9], 4.1%; in the data set with Mus musculus [10] it was 4.1%; with Mus musculus [11] it was 4%; with Mus musculus [12], 2.3%. Moreover, the Biodistribution in the data set with Mus musculus [13] was 6.9%.

For `Nc1ccc(CC(CN(CC(=O)O)CC(=O)O)N(CC(=O)O)CC(=O)O)cc1` (stereo not given), the Biodistribution with Mus musculus [14] stood at 14.26%; in the data set on Mus musculus [15], 9.19%; with Mus musculus [16] it was 19.82%; in the data set with Mus musculus [17] it was 16.91%; with Mus musculus [18] it was 11.68%; in the data set on Mus musculus [19], 20.82%.

For the compound `O=C(O)CN(CCN(CC(=O)O)CC(=O)O)CCN(CC(=O)O)CC(=O)O` [PENTETIC ACID], the Biodistribution in the data set on Mus musculus [7] is 18.97%; in the data set on Mus musculus [20] it was 11.23%; with Mus musculus [8], 10.67%; in the data set on Mus musculus [9], 6.23%; in the data set on Mus musculus [21] it was 42.22%; in the data set on Mus musculus [10] it was 6.3% and 6.15%. The Biodistribution in the data set with Mus musculus [11] is 9.14% and 12.12%; in the data set on Mus musculus [12] it was 17.14% and 12.64%; in the data set with Mus musculus [13] it was 17.2% and 19.39%.

For `O=C(O)CN(CCN(CC(=O)O)C(Cc1ccc(N=C=S)cc1)C(=O)O)CC(=O)O` (stereo not given), the Biodistribution in the data set on Mus musculus [7] is on record as 21.1%; in the data set on Mus musculus [8], 12.1%; in the data set on Mus musculus [9], 5.2%; in the data set with Mus musculus [10] it was 5.5%; in the data set on Mus musculus [11], 3.9%; in the data set with Mus musculus [12], 5.9%. In the data set on Mus musculus [13], this compound showed a Biodistribution of 6.1%.
